# Data published in ChEMBL document CHEMBL1155010, “Synthesis and biological evaluation of substituted [18F]imidazo[1,2-a]pyridines and [18F]pyrazolo[1,5-a]pyrimidines for the study of the peripheral benzodiazepine receptor using positron emission tomography” (J Med Chem, 2008).
# What was measured:
# Adrenal [1] = test: Biodistribution in Sprague-Dawley rat adrenals assessed per gram of tissue at 1 MBq, iv after 0.25 hrs; assay type: ADME, organism-based, Adrenal tissue; details: in vivo
# Summary of the method: (§1)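 Male SD rats aged 8-10 weeks got 1 MBq [18F]tracer by tail vein in 0.1 mL. Groups of n = 4 were killed (CO2, then cervical fracture) at 0.25, 0.5, 1 and 4 h. Organs were weighed and gamma counted against a diluted standard of the injectate. Results are %ID per gram wet tissue, mean with standard deviation.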
# Spleen [2] = test: Biodistribution in Sprague-Dawley rat spleen assessed per gram of tissue at 1 MBq, iv after 1 hr; assay type: ADME, organism-based; details: in vivo; summary of the method: as §1
# Liver [3] = test: Biodistribution in Sprague-Dawley rat liver assessed per gram of tissue at 1 MBq, iv after 1 hr; assay type: ADME, organism-based; details: in vivo; summary of the method: as §1
# Kidney [4] = test: Biodistribution in Sprague-Dawley rat kidney assessed per gram of tissue at 1 MBq, iv after 1 hr; assay type: ADME, organism-based; details: in vivo; summary of the method: as §1
# Spleen [5] = test: Biodistribution in Sprague-Dawley rat spleen assessed per gram of tissue at 1 MBq, iv after 0.5 hrs; assay type: ADME, organism-based; details: in vivo; summary of the method: as §1
# [6] = Biodistribution in Sprague-Dawley rat testis assessed per gram of tissue at 1 MBq, iv after 4 hrs; assay type: ADME, organism-based; details: in vivo; summary of the method: as §1
# Heart [7] = test: Biodistribution in Sprague-Dawley rat heart assessed per gram of tissue at 1 MBq, iv after 0.5 hrs; assay type: ADME, organism-based; details: in vivo; summary of the method: as §1
# Kidney [8] = test: Biodistribution in Sprague-Dawley rat kidney assessed per gram of tissue at 1 MBq, iv after 0.25 hrs; assay type: ADME, organism-based; details: in vivo; summary of the method: as §1
# Heart [9] = test: Biodistribution in Sprague-Dawley rat heart assessed per gram of tissue at 1 MBq, iv after 0.25 hrs; assay type: ADME, organism-based; details: in vivo; summary of the method: as §1
# [10] = Biodistribution in Sprague-Dawley rat testis assessed per gram of tissue at 1 MBq, iv after 1 hr; assay type: ADME, organism-based; details: in vivo; summary of the method: as §1
# [11] = Ratio of drug level in olfactory bulb to blood in Sprague-Dawley rat at 1 MBq, iv; assay type: ADME
# Summary of the method: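 Same rat biodistribution as above: 1 MBq iv by tail vein, n = 4 per time point, 0.25-4 h, gamma counting as %ID/g. Ratio is the olfactory bulb radioactivity concentration divided by the blood concentration at each time.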
# [12] = Metabolic stability in Sprague-Dawley rat frontal cortex assessed as drug remaining at 30 MBq after 4 hrs by Radio-HPLC analysis; assay type: ADME, tissue-based; details: read-out: Stability
# Summary of the method: (§2)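 Rats received 30 MBq tracer and were sampled at 0.25, 0.5, 1 and 4 h. Plasma was diluted with water containing unlabeled carrier and KF and injected directly. Frontal cortex or olfactory bulb was sonicated in acetonitrile/water 1:1 with carrier and KF, centrifuged, and the supernatant diluted. Radio-HPLC used a precolumn switched to C18 with a CH3CN/0.05 M sodium acetate pH 5.5 gradient. Result is % parent remaining.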
# [13] = Metabolic stability in Sprague-Dawley rat plasma assessed as drug remaining at 30 MBq after 4 hrs by Radio-HPLC analysis; assay type: ADME, cell-free; details: read-out: Stability; summary of the method: as §2
# Femur [14] = test: Biodistribution in Sprague-Dawley rat femur at 1 MBq, iv after 0.25 hrs; assay type: ADME, organism-based; details: in vivo; summary of the method: as §1
# Spleen [15] = test: Biodistribution in Sprague-Dawley rat spleen assessed per gram of tissue at 1 MBq, iv after 4 hrs; assay type: ADME, organism-based; details: in vivo; summary of the method: as §1
# Kidney [16] = test: Biodistribution in Sprague-Dawley rat kidney assessed per gram of tissue at 1 MBq, iv after 4 hrs; assay type: ADME, organism-based; details: in vivo; summary of the method: as §1
# Adrenal [17] = test: Biodistribution in Sprague-Dawley rat adrenals assessed per gram of tissue at 1 MBq, iv after 0.5 hrs; assay type: ADME, organism-based, Adrenal tissue; details: in vivo; summary of the method: as §1
# Adrenal [18] = test: Biodistribution in Sprague-Dawley rat adrenals assessed per gram of tissue at 1 MBq, iv after 4 hrs; assay type: ADME, organism-based, Adrenal tissue; details: in vivo; summary of the method: as §1
# Adrenal [19] = test: Biodistribution in Sprague-Dawley rat adrenals assessed per gram of tissue at 1 MBq, iv after 1 hr; assay type: ADME, organism-based, Adrenal tissue; details: in vivo; summary of the method: as §1
# [20] = Biodistribution in Sprague-Dawley rat testis assessed per gram of tissue at 1 MBq, iv after 0.25 hrs; assay type: ADME, organism-based; details: in vivo; summary of the method: as §1
# [21] = Biodistribution in Sprague-Dawley rat testis assessed per gram of tissue at 1 MBq, iv after 0.5 hrs; assay type: ADME, organism-based; details: in vivo; summary of the method: as §1
# [22] = Metabolic stability in Sprague-Dawley rat olfactory bulb assessed as drug remaining at 30 MBq after 4 hrs by Radio-HPLC analysis; assay type: ADME, tissue-based; details: read-out: Stability; summary of the method: as §2
# Heart [23] = test: Biodistribution in Sprague-Dawley rat heart assessed per gram of tissue at 1 MBq, iv after 1 hr; assay type: ADME, organism-based; details: in vivo; summary of the method: as §1
# Lung [24] = test: Biodistribution in Sprague-Dawley rat lungs assessed per gram of tissue at 1 MBq, iv after 0.25 hrs; assay type: ADME, organism-based; details: in vivo; summary of the method: as §1
# Lung [25] = test: Biodistribution in Sprague-Dawley rat lungs assessed per gram of tissue at 1 MBq, iv after 1 hr; assay type: ADME, organism-based; details: in vivo; summary of the method: as §1
# [26] = Metabolic stability in Sprague-Dawley rat frontal cortex assessed as drug remaining at 30 MBq after 0.25 hrs by Radio-HPLC analysis; assay type: ADME, tissue-based; details: read-out: Stability; summary of the method: as §2
# Lung [27] = test: Biodistribution in Sprague-Dawley rat lungs assessed per gram of tissue at 1 MBq, iv after 0.5 hrs; assay type: ADME, organism-based; details: in vivo; summary of the method: as §1
# Liver [28] = test: Biodistribution in Sprague-Dawley rat liver assessed per gram of tissue at 1 MBq, iv after 0.25 hrs; assay type: ADME, organism-based; details: in vivo; summary of the method: as §1
# Lung [29] = test: Biodistribution in Sprague-Dawley rat lungs assessed per gram of tissue at 1 MBq, iv after 4 hrs; assay type: ADME, organism-based; details: in vivo; summary of the method: as §1
# [30] = Metabolic stability in Sprague-Dawley rat olfactory bulb assessed as drug remaining at 30 MBq after 0.25 hrs by Radio-HPLC analysis; assay type: ADME, tissue-based; details: read-out: Stability; summary of the method: as §2
# Spleen [31] = test: Biodistribution in Sprague-Dawley rat spleen assessed per gram of tissue at 1 MBq, iv after 0.25 hrs; assay type: ADME, organism-based; details: in vivo; summary of the method: as §1
# Liver [32] = test: Biodistribution in Sprague-Dawley rat liver assessed per gram of tissue at 1 MBq, iv after 0.5 hrs; assay type: ADME, organism-based; details: in vivo; summary of the method: as §1
# Kidney [33] = test: Biodistribution in Sprague-Dawley rat kidney assessed per gram of tissue at 1 MBq, iv after 0.5 hrs; assay type: ADME, organism-based; details: in vivo; summary of the method: as §1
# Femur [34] = test: Biodistribution in Sprague-Dawley rat femur at 1 MBq, iv after 4 hrs; assay type: ADME, organism-based; details: in vivo; summary of the method: as §1
# Liver [35] = test: Biodistribution in Sprague-Dawley rat liver assessed per gram of tissue at 1 MBq, iv after 4 hrs; assay type: ADME, organism-based; details: in vivo; summary of the method: as §1
# Heart [36] = test: Biodistribution in Sprague-Dawley rat heart assessed per gram of tissue at 1 MBq, iv after 4 hrs; assay type: ADME, organism-based; details: in vivo; summary of the method: as §1
# Blood [37] = test: Biodistribution in Sprague-Dawley rat blood at 1 MBq, iv after 0.25 hrs; assay type: ADME, organism-based; details: in vivo; summary of the method: as §1
# [38] = Metabolic stability in Sprague-Dawley rat plasma assessed as drug remaining at 30 MBq after 0.25 hrs by Radio-HPLC analysis; assay type: ADME, cell-free; details: read-out: Stability; summary of the method: as §2
# Blood [39] = test: Biodistribution in Sprague-Dawley rat blood at 1 MBq, iv after 4 hrs; assay type: ADME, organism-based; details: in vivo; summary of the method: as §1
# [40] = Lipophilicity, log p at pH 7.5; assay type: physicochemical; details: buffer
# Summary of the method: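 RP-HPLC on a C18 column with methanol/0.1 M phosphate buffer pH 7.5 (60/40) at 1 mL/min. Samples were dissolved in methanol. log P7.5 was estimated by comparing retention time with that of reference compounds of known log P.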
# Translocator protein [41] = target: T1, Translocator protein (Rattus norvegicus, UniProt P16257); test: Displacement of [3H]Ro 5-4864 from peripheral benzodiazepine receptor in rat kidney membrane; assay type: cell membranes
# T1 sequence (P16257 whole entry, looked up): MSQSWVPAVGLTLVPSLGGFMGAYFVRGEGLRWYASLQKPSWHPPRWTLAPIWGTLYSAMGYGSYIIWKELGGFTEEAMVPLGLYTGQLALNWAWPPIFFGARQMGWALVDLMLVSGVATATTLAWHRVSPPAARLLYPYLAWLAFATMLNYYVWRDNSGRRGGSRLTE
# [42] = Displacement of [3H]flumazenil from central benzodiazepine receptor in rat brain cortex membrane; assay type: cell membranes
# Summary of the method: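 Rat brain cortex membranes (100-150 µg protein) were incubated in triplicate at 25 °C for 45 min with [3H]flumazenil (2 nM) and 7 ligand concentrations (10^-10 to 10^-5 M). Nonspecific binding was set with flumazenil 20 µM. Assays were filtered, washed with ice-cold Tris/HCl pH 7.4 and counted. Ki was derived from IC50 by Cheng-Prusoff.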
# Translocator protein [43] = target: T1, Translocator protein; test: Displacement of [3H]PK11195 from peripheral benzodiazepine receptor in rat kidney membrane; assay type: cell membranes
Compound,Drug uptake (Adrenal [1]) [%ID],Drug uptake (Spleen [2]) [%ID],Drug uptake (Liver [3]) [%ID],Drug uptake (Kidney [4]) [%ID],Drug uptake (Spleen [5]) [%ID],Drug uptake [6] [%ID],Drug uptake (Heart [7]) [%ID],Drug uptake (Kidney [8]) [%ID],Drug uptake (Heart [9]) [%ID],Drug uptake [10] [%ID],remaining at 4 h [12] [%],Drug uptake (Femur [14]) [% ID/g],Drug uptake (Spleen [15]) [%ID],Drug uptake (Kidney [16]) [%ID],Drug uptake (Adrenal [17]) [%ID],Drug uptake (Adrenal [18]) [%ID],Drug uptake (Adrenal [19]) [%ID],Drug uptake [20] [%ID],Drug uptake [21] [%ID],Drug uptake (Heart [23]) [%ID],also measured
CCN(CC)C(=O)Cc1c(-c2ccc(OCC[18F])cc2)nc2ccc(Cl)cn12,6.7,3.4,0.35,2.7,3.9,0.42,4.4,3.3,4.3,0.31,10,0.4,1.9,1.3,7.9,7.1,7.3,0.17,0.23,4.6,Kp [11]: 2; remaining at 4 h [13]: < 1%; remaining at 4 h [22]: 40%; Drug uptake (Lung [24]): 14.3 %ID; Drug uptake (Lung [25]): 11.6 %ID; remaining at 0.25 h [26]: 55%; Drug uptake (Lung [27]): 12.1 %ID; Drug uptake (Liver [28]): 0.63 %ID; Drug uptake (Lung [29]): 8.1 %ID; remaining at 0.25 h [30]: 80%; Drug uptake (Spleen [31]): 4.5 %ID; Drug uptake (Liver [32]): 0.52 %ID; Drug uptake (Kidney [33]): 3.2 %ID; Drug uptake (Femur [34]): 0.7 % ID/g; Drug uptake (Liver [35]): 0.29 %ID; Drug uptake (Heart [36]): 2.8 %ID
CCN(CC)C(=O)Cc1c(-c2ccc(OCCC[18F])cc2)nc2ccc(Cl)cn12,8.5,4.5,0.61,3.7,6,0.53,8.3,4.3,7.8,0.41,30,0.6,2.5,1.8,11.8,11.4,9.6,0.33,0.43,6.4,Drug uptake (Blood [37]): 0.3 % ID/g; Drug uptake (Lung [24]): 12.3 %ID; remaining at 0.25 h [38]: 10%; Drug uptake (Lung [25]): 4.1 %ID; remaining at 0.25 h [26]: 55%; Drug uptake (Lung [27]): 7.7 %ID; Drug uptake (Liver [28]): 1.08 %ID; Drug uptake (Lung [29]): 2.2 %ID; Drug uptake (Spleen [31]): 5.5 %ID; Drug uptake (Liver [32]): 0.79 %ID; Drug uptake (Kidney [33]): 5 %ID; Drug uptake (Blood [39]): 0.1 % ID/g; Drug uptake (Femur [34]): 2.2 % ID/g; Drug uptake (Liver [35]): 0.3 %ID; Drug uptake (Heart [36]): 2.9 %ID
CCN(CC)C(=O)Cc1c(-c2ccc(OCCF)cc2)nc2ccc(Cl)cn12,,,,,,,,,,,,,,,,,,,,,logD [40]: 2.7; Ki (Translocator protein [41]): 3.3 nM; Ki [42]: 790 nM; Ki (Translocator protein [43]): 5.8 nM
CCN(CC)C(=O)Cc1c(-c2ccc(OCCCF)cc2)nc2ccc(Cl)cn12,,,,,,,,,,,,,,,,,,,,,logD [40]: 3.2; Ki (Translocator protein [41]): 4.2 nM; Ki [42]: 800 nM; Ki (Translocator protein [43]): 3.7 nM
